Source: ChEMBL document CHEMBL4732237, “Discovery of 4-alkoxy-2-aryl-6,7-dimethoxyquinolines as a new class of topoisomerase I inhibitors endowed with potent in vitro anticancer activity” (2021)

Experiments:
Type in all cases: functional
OVCAR-5 = assay: Growth inhibition of human OVCAR-5 cells incubated for 48 hrs by sulforhodamine B assay
How it was run: (§1)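 NCI five-dose screen (0.01–100 µM; five concentrations plus control). Cells grown in RPMI 1640/5% FBS/2 mM L-glutamine and preincubated 24 h, with time-zero plates TCA-fixed. Drug exposure 48 h at 37 °C, followed by SRB protein staining and reading at 515 nm. GI50 is the concentration at [(Ti-Tz)/(C-Tz)]×100 = 50.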

IGROV-1 = assay: Growth inhibition of human IGROV-1 cells incubated for 48 hrs by sulforhodamine B assay
How it was run: (§2)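 NCI five-dose screen covering 0.01–100 µM, prepared as 10-fold or ½-log dilutions from DMSO stock. Cells in RPMI 1640 with 5% FBS were exposed for 48 h at 37 °C after 24 h preincubation. Adherent cells were fixed with TCA (final 10%) and suspension cells were settled before fixing. Stain was SRB, read at 515 nm. GI50 = 50% reduction in net protein increase versus control, with Tz taken at drug addition.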

U-251 = assay: Growth inhibition of human U-251 cells incubated for 48 hrs by sulforhodamine B assay
How it was run: (§3)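 NCI five-dose assay, with drug stocks in DMSO diluted in medium to five concentrations (10-fold or ½-log series). Cells in RPMI 1640/5% FBS were pre-incubated 24 h, and time-zero plates were TCA-fixed at drug addition. After 48 h at 37 °C, cells were TCA-fixed, SRB-stained and read at 515 nm. GI50 is from [(Ti-Tz)/(C-Tz)]×100 = 50, TGI from Ti = Tz, and LC50 from [(Ti-Tz)/Tz]×100 = -50.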

CCRF-CEM = assay: Growth inhibition of human CCRF-CEM cells incubated for 48 hrs by sulforhodamine B assay; how it was run: as §2
PC-3 = assay: Growth inhibition of human PC-3 cells incubated for 48 hrs by sulforhodamine B assay; how it was run: as §1
SK-MEL-2 = assay: Growth inhibition of human SK-MEL-2 cells incubated for 48 hrs by sulforhodamine B assay; how it was run: as §1
SF-295 = assay: Growth inhibition of human SF-295 cells incubated for 48 hrs by sulforhodamine B assay; how it was run: as §1
CAKI-1 = assay: Growth inhibition of human CAKI-1 cells incubated for 48 hrs by sulforhodamine B assay; how it was run: as §2
HL-60(TB) = assay: Growth inhibition of human HL-60(TB) cells incubated for 48 hrs by sulforhodamine B assay
How it was run: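 NCI-60 five-dose screen. Cells in RPMI 1640 with 5% FBS and 2 mM L-glutamine were plated at 5000–40,000 cells/well and preincubated 24 h at 37 °C, 5% CO2. Drugs in DMSO were given at five serial 10-fold or ½-log dilutions for 48 h. Adherent cells fixed with 10% TCA (final); suspension cells fixed after settling. SRB stained; A515. GI50 from [(Ti-Tz)/(C-Tz)]x100 = 50.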

OVCAR-3 = assay: Growth inhibition of human OVCAR-3 cells incubated for 48 hrs by sulforhodamine B assay; how it was run: as §1
MDA-MB-468 = assay: Growth inhibition of human MDA-MB-468 cells incubated for 48 hrs by sulforhodamine B assay; how it was run: as §2
SW-620 = assay: Growth inhibition of human SW-620 cells incubated for 48 hrs by sulforhodamine B assay; how it was run: as §3
BT-549 = assay: Growth inhibition of human BT-549 cells incubated for 48 hrs by sulforhodamine B assay; how it was run: as §2
ACHN = assay: Growth inhibition of human ACHN cells incubated for 48 hrs by sulforhodamine B assay; how it was run: as §2
SF-268 = assay: Growth inhibition of human SF-268 cells incubated for 48 hrs by sulforhodamine B assay; how it was run: as §1
RXF 393 = assay: Growth inhibition of human RXF 393 cells incubated for 48 hrs by sulforhodamine B assay; how it was run: as §1
Malme-3M = assay: Growth inhibition of human Malme-3M cells incubated for 48 hrs by sulforhodamine B assay; how it was run: as §1
M14 = assay: Growth inhibition of human M14 cells incubated for 48 hrs by sulforhodamine B assay; how it was run: as §2
UACC-257 = assay: Growth inhibition of human UACC-257 cells incubated for 48 hrs by sulforhodamine B assay; how it was run: as §3
SK-MEL-5 = assay: Growth inhibition of human SK-MEL-5 cells incubated for 48 hrs by sulforhodamine B assay; how it was run: as §1
NCI-H522 = assay: Growth inhibition of human NCI-H522 cells incubated for 48 hrs by sulforhodamine B assay; how it was run: as §1
HCC 2998 = assay: Growth inhibition of human HCC 2998 cells incubated for 48 hrs by sulforhodamine B assay; how it was run: as §2
MOLT-4 = assay: Growth inhibition of human MOLT-4 cells incubated for 48 hrs by sulforhodamine B assay; how it was run: as §1
T47D = assay: Growth inhibition of human T47D cells incubated for 48 hrs by sulforhodamine B assay; how it was run: as §3
NCI-H23 = assay: Growth inhibition of human NCI-H23 cells incubated for 48 hrs by sulforhodamine B assay; how it was run: as §1
NCI-H226 = assay: Growth inhibition of human NCI-H226 cells incubated for 48 hrs by sulforhodamine B assay; how it was run: as §1
UO-31 = assay: Growth inhibition of human UO-31 cells incubated for 48 hrs by sulforhodamine B assay; how it was run: as §3
LOX IMVI = assay: Growth inhibition of human LOX IMVI cells incubated for 48 hrs by sulforhodamine B assay; how it was run: as §2
HOP-92 = assay: Growth inhibition of human HOP-92 cells incubated for 48 hrs by sulforhodamine B assay; how it was run: as §2
SR = assay: Growth inhibition of human SR cells incubated for 48 hrs by sulforhodamine B assay; how it was run: as §1
NCI/ADR-RES = assay: Growth inhibition of human NCI/ADR-RES cells incubated for 48 hrs by sulforhodamine B assay; how it was run: as §1
OVCAR-4 = assay: Growth inhibition of human OVCAR-4 cells incubated for 48 hrs by sulforhodamine B assay; how it was run: as §1
SK-MEL-28 = assay: Growth inhibition of human SK-MEL-28 cells incubated for 48 hrs by sulforhodamine B assay; how it was run: as §1
NCI-H460 = assay: Growth inhibition of human NCI-H460 cells incubated for 48 hrs by sulforhodamine B assay; how it was run: as §1

How did the GI50 (OVCAR-5) turn out when `COc1cc2nc(-c3ccc(Cl)cc3)cc(OCCCN3CCCC3)c2cc1OC` was run?
The GI50 was 1030 nM.

What about the GI50 (IGROV-1) of the same compound?
The GI50 was 881 nM.

What about the GI50 (U-251) of the same compound?
The GI50 was 1790 nM.

And the GI50 (CCRF-CEM)?
The GI50 was 2140 nM.

And the GI50 (PC-3)?
Its GI50 is 1760 nM.

What about the GI50 (SK-MEL-2) of the same compound?
The GI50 was 2160 nM.

And the GI50 (SF-295)?
Its GI50 is 1220 nM.

What about the GI50 (CAKI-1) of the same compound?
Its GI50 is 303 nM.

What about the GI50 (HL-60(TB)) of the same compound?
The GI50 was 2720 nM.

What about the GI50 (OVCAR-3) of the same compound?
The GI50 was 2710 nM.

And the GI50 (MDA-MB-468)?
Its GI50 is 1280 nM.

And the GI50 (SW-620)?
Its GI50 is 3.12 µM.

What about the GI50 (BT-549) of the same compound?
Its GI50 is 1770 nM.

And the GI50 (ACHN)?
Its GI50 is 1930 nM.

What about the GI50 (SF-268) of the same compound?
The GI50 was 2530 nM.

What about the GI50 (RXF 393) of the same compound?
The GI50 was 1170 nM.

What about the GI50 (Malme-3M) of the same compound?
The GI50 was 1680 nM.

And the GI50 (M14)?
Its GI50 is 402 nM.

And the GI50 (UACC-257)?
The GI50 was 1960 nM.

What about the GI50 (SK-MEL-5) of the same compound?
Its GI50 is 961 nM.

What about the GI50 (NCI-H522) of the same compound?
Its GI50 is 2360 nM.

And the GI50 (HCC 2998)?
Its GI50 is 1860 nM.

What about the GI50 (MOLT-4) of the same compound?
The GI50 was 1500 nM.

What about the GI50 (T47D) of the same compound?
The GI50 was 1020 nM.

And the GI50 (NCI-H23)?
Its GI50 is 2450 nM.

What about the GI50 (NCI-H226) of the same compound?
The GI50 was 898 nM.

And the GI50 (UO-31)?
Its GI50 is 1720 nM.

What about the GI50 (LOX IMVI) of the same compound?
Its GI50 is 191 nM.

And the TGI (LOX IMVI)?
Its TGI is 446 nM.

And the GI50 (HOP-92)?
The GI50 was 850 nM.

And the GI50 (SR)?
The GI50 was 251 nM.

And the GI50 (NCI/ADR-RES)?
The GI50 was 683 nM.

And the GI50 (OVCAR-4)?
The GI50 was 3 µM.

What about the GI50 (SK-MEL-28) of the same compound?
Its GI50 is 1480 nM.

And the GI50 (NCI-H460)?
Its GI50 is 823 nM.

Which GI50 (OVCAR-5) does the source give for `COc1cc2nc(-c3ccc(C(F)(F)F)cc3)cc(OCCCN3CCC(O)CC3)c2cc1OC` here?
Its GI50 is 3140 nM.

What about the GI50 (IGROV-1) of the same compound?
The GI50 was 900 nM.

What about the GI50 (U-251) of the same compound?
Its GI50 is 2120 nM.

What about the GI50 (CCRF-CEM) of the same compound?
The GI50 was 3260 nM.

What about the GI50 (PC-3) of the same compound?
The GI50 was 3660 nM.

And the GI50 (SK-MEL-2)?
The GI50 was 3850 nM.

And the GI50 (SF-295)?
The GI50 was 1610 nM.

And the GI50 (CAKI-1)?
Its GI50 is 376 nM.

And the GI50 (HL-60(TB))?
Its GI50 is 13900 nM.

And the GI50 (OVCAR-3)?
The GI50 was 6100 nM.

What about the GI50 (MDA-MB-468) of the same compound?
The GI50 was 1630 nM.

And the GI50 (SW-620)?
Its GI50 is 3.53 µM.

And the GI50 (BT-549)?
The GI50 was 6590 nM.

What about the GI50 (ACHN) of the same compound?
The GI50 was 3180 nM.

And the GI50 (SF-268)?
Its GI50 is 5760 nM.

And the GI50 (RXF 393)?
The GI50 was 1340 nM.

And the GI50 (Malme-3M)?
The GI50 was 2650 nM.

And the GI50 (M14)?
Its GI50 is 535 nM.

What about the GI50 (UACC-257) of the same compound?
Its GI50 is 2280 nM.

And the GI50 (SK-MEL-5)?
The GI50 was 1430 nM.

What about the GI50 (NCI-H522) of the same compound?
Its GI50 is 4150 nM.

What about the GI50 (HCC 2998) of the same compound?
Its GI50 is 4070 nM.

What about the GI50 (MOLT-4) of the same compound?
The GI50 was 3270 nM.

What about the GI50 (T47D) of the same compound?
The GI50 was 2970 nM.

And the GI50 (NCI-H23)?
The GI50 was 6160 nM.

What about the GI50 (NCI-H226) of the same compound?
The GI50 was 1590 nM.

And the GI50 (UO-31)?
Its GI50 is 2710 nM.

And the GI50 (LOX IMVI)?
The GI50 was 190 nM.

What about the TGI (LOX IMVI) of the same compound?
The TGI was 447 nM.

What about the GI50 (HOP-92) of the same compound?
Its GI50 is 1680 nM.

And the GI50 (SR)?
Its GI50 is 274 nM.

What about the GI50 (NCI/ADR-RES) of the same compound?
The GI50 was 847 nM.

What about the GI50 (OVCAR-4) of the same compound?
Its GI50 is 9.14 µM.

What about the GI50 (SK-MEL-28) of the same compound?
Its GI50 is 2380 nM.

And the GI50 (NCI-H460)?
The GI50 was 835 nM.

Which results are given for `COc1cc2nc(-c3ccc(C(F)(F)F)cc3)cc(OCCCN3CCCC3)c2cc1OC`?
GI50 (OVCAR-5): 803 nM; GI50 (IGROV-1): 592 nM; GI50 (U-251): 1050 nM; GI50 (CCRF-CEM): 1080 nM; GI50 (PC-3): 1070 nM; GI50 (SK-MEL-2): 1930 nM; GI50 (SF-295): 328 nM; GI50 (CAKI-1): 188 nM; GI50 (HL-60(TB)): 1840 nM; GI50 (OVCAR-3): 2150 nM; GI50 (MDA-MB-468): 885 nM; GI50 (SW-620): 1.62 µM; GI50 (BT-549): 1990 nM; GI50 (ACHN): 812 nM; GI50 (SF-268): 2390 nM; GI50 (RXF 393): 1130 nM; GI50 (Malme-3M): 1010 nM; GI50 (M14): 336 nM; GI50 (UACC-257): 1410 nM; GI50 (SK-MEL-5): 247 nM; TGI (SK-MEL-5): 645 nM; GI50 (NCI-H522): 1740 nM; GI50 (HCC 2998): 1450 nM; GI50 (MOLT-4): 994 nM; GI50 (T47D): 472 nM; GI50 (NCI-H23): 1910 nM; GI50 (NCI-H226): 343 nM; GI50 (UO-31): 2020 nM; GI50 (LOX IMVI): 116 nM; TGI (LOX IMVI): 275 nM; GI50 (HOP-92): 460 nM; GI50 (SR): 133 nM; GI50 (NCI/ADR-RES): 458 nM; GI50 (OVCAR-4): 3.71 µM; GI50 (SK-MEL-28): 1200 nM; GI50 (NCI-H460): 528 nM
